Experimental data: ChEMBL document CHEMBL1250544, “Diversity-oriented synthesis of cyclic acyldepsipeptides leads to the discovery of a potent antibacterial agent” (2010)
≈ marks a conversion by molar mass, not a printed value.

Assays:
Staphylococcus aureus [1] = test: Antimicrobial activity against methicillin-susceptible Staphylococcus aureus ATCC 3556 after 24 hrs by broth microdilution assay; type: functional
Summary of the method: (§1)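 CLSI broth microdilution run in duplicate. Compounds were dissolved in DMSO and serially diluted twofold in cation-adjusted Mueller–Hinton broth (25 µg/mL calcium, 12.5 µg/mL magnesium). Inoculum was verified by colony counts on tryptic soy agar. MIC was the lowest concentration visually inhibiting >99% of colonies.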

Staphylococcus aureus [2] = test: Antimicrobial activity against methicillin-resistant Staphylococcus aureus from blood after 24 hrs by broth microdilution assay; type: functional
Summary of the method: (§2)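 CLSI broth microdilution in duplicate on clinical isolates from Veterans Affairs Medical Center patients. Compounds were dissolved in DMSO and serially diluted twofold in cation-adjusted Mueller–Hinton broth (25 µg/mL Ca, 12.5 µg/mL Mg). Inoculum was verified by colony counts on tryptic soy agar. MIC is the lowest concentration visually inhibiting >99%.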

Enterococcus faecalis [3] = test: Antimicrobial activity against Enterococcus faecalis ATCC 29212 after 24 hrs by broth microdilution assay; type: functional; conditions: ATCC 29212, 24 h; summary of the method: as §1
Enterococcus faecalis [4] = test: Antimicrobial activity against Enterococcus faecalis clinical isolate obtained from rectal swab after 24 hrs by broth microdilution assay; type: functional; summary of the method: as §1
Enterococcus faecium = test: Antimicrobial activity against vancomycin-resistant Enterococcus faecium clinical isolate obtained from tissue after 24 hrs by broth microdilution assay; type: functional; summary of the method: as §2
Enterococcus faecalis [5] = test: Antimicrobial activity against vancomycin-resistant Enterococcus faecalis clinical isolate obtained from rectal swab after 24 hrs by broth microdilution assay
[6] = Staphylococcus aureus, ATCC 3556, 24 h, read-out: MIC
[7] = Staphylococcus aureus, 24 h, read-out: MBC

SMILES: CCCC/C=C/C(=O)N[C@@H](Cc1cccc(F)c1)C(=O)N[C@@H]1COC(=O)[C@@H]2CCCN2C(=O)[C@H](C)NC(=O)[C@@H]2CCCCN2C(=O)[C@@H]2CCCN2C1=O
- MIC (Staphylococcus aureus [1]): 1.25 µg/mL (≈ 1.69 µM)
- MIC (Staphylococcus aureus [1]; [6]): 1.25 µg/mL (≈ 1.69 µM)
- MBC (Staphylococcus aureus [2]): 1.25 µg/mL (≈ 1.69 µM)
- MBC (Staphylococcus aureus [2]; [7]): 1.25 µg/mL (≈ 1.69 µM)
- MBC (Enterococcus faecalis [3]): 1.25 µg/mL (≈ 1.69 µM)
- MIC (Enterococcus faecalis [3]): 0.16 µg/mL (≈ 0.217 µM)
- MBC (Enterococcus faecalis [4]): 0.04 µg/mL (≈ 0.0541 µM)
- MIC (Enterococcus faecalis [4]): 0.04 µg/mL (≈ 0.0541 µM)
- MBC (Enterococcus faecium): 0.08 µg/mL (≈ 0.108 µM)
- MIC (Enterococcus faecium): 0.08 µg/mL (≈ 0.108 µM)
- MBC (Enterococcus faecalis [5]): 0.04 µg/mL (≈ 0.0541 µM)
- MIC (Enterococcus faecalis [5]): 0.04 µg/mL (≈ 0.0541 µM)

SMILES: CCCC/C=C/C(=O)N[C@@H](Cc1cccc(F)c1)C(=O)N[C@@H]1COC(=O)[C@@H]2CCCN2C(=O)[C@H](C)NC(=O)[C@H]2CCCCN2C(=O)[C@@H]2CCCN2C1=O
- MIC (Staphylococcus aureus [1]; [6]): > 312 µg/mL
- MBC (Staphylococcus aureus [2]; [7]): > 312 µg/mL

SMILES: CCCC/C=C/C(=O)N[C@@H](Cc1cccc(F)c1)C(=O)N[C@@H]1COC(=O)[C@@H]2CCCN2C(=O)[C@H](C)NC(=O)[C@@H]2CC(C)CCN2C(=O)[C@@H]2CCCN2C1=O (some centres undefined)
- MIC (Staphylococcus aureus [1]; [6]): 0.6 µg/mL (≈ 0.797 µM)
- MBC (Enterococcus faecalis [3]): 0.08 µg/mL (≈ 0.106 µM)
- MIC (Enterococcus faecalis [3]): 0.04 µg/mL (≈ 0.0531 µM)
- MBC (Enterococcus faecalis [4]): 0.04 µg/mL (≈ 0.0531 µM)
- MIC (Enterococcus faecalis [4]): 0.02 µg/mL (≈ 0.0266 µM)
- MBC (Enterococcus faecium): 0.08 µg/mL (≈ 0.106 µM)
- MIC (Enterococcus faecium): 0.04 µg/mL (≈ 0.0531 µM)
- MBC (Enterococcus faecalis [5]): 0.04 µg/mL (≈ 0.0531 µM)
- MIC (Enterococcus faecalis [5]): 0.04 µg/mL (≈ 0.0531 µM)

SMILES: CCCC/C=C/C(=O)N[C@@H](Cc1cccc(F)c1)C(=O)N[C@@H]1COC(=O)[C@@H]2CCCN2C(=O)[C@H](C)NC(=O)[C@H]2CC(C)CCN2C(=O)[C@@H]2CCCN2C1=O (some centres undefined)
- MIC (Staphylococcus aureus [1]; [6]): > 156 µg/mL

SMILES: CCCC/C=C/C(=O)N[C@@H](Cc1cccc(F)c1)C(=O)N[C@@H]1COC(=O)[C@@H]2CCCN2C(=O)[C@H](C)NC(=O)C2(CCC2)N(C)C(=O)[C@@H]2CCCN2C1=O
- MIC (Staphylococcus aureus [1]): >312 µg/mL
- MIC (Staphylococcus aureus [1]; [6]): 312 µg/mL (≈ 422 µM)
- MBC (Staphylococcus aureus [2]; [7]): > 312 µg/mL

SMILES: CCCC/C=C/C(=O)N[C@@H](Cc1cccc(F)c1)C(=O)N[C@@H]1COC(=O)[C@@H]2CCCN2C(=O)[C@H](C)NC(=O)C2(CCCC2)N(C)C(=O)[C@@H]2CCCN2C1=O
- MBC (Staphylococcus aureus [2]; [7]): > 312 µg/mL

SMILES: CCCC/C=C/C(=O)N[C@@H](Cc1cccc(F)c1)C(=O)N[C@@H]1COC(=O)[C@@H]2CCCN2C(=O)[C@H](C)NC(=O)C2(CCCCC2)N(C)C(=O)[C@@H]2CCCN2C1=O
- MBC (Staphylococcus aureus [2]; [7]): > 312 µg/mL
